Test results: ChEMBL document CHEMBL3352485 (J Med Chem, 2014)
Activity calls are given as the source filed them. No cut-off for these calls is given here. Where a SMILES comes first, the peptide text is derived from it. [ ]: non-standard residue; d: D form. Arg(Me) = CNC(=N)NCCC[C@H](N)C(=O)O; d4Pal = N[C@H](Cc1ccncc1)C(=O)O; azaGly = NNC(=O)O

Assays:
KiSS-1 receptor [1] = target: T1, KiSS-1 receptor (Homo sapiens, UniProt Q969F8); experiment: Agonist activity at human KISS1R transfected in CHO cells assessed as intracellular calcium flux after 24 hrs by functional FLIPR assay; format: cell-based
T1 sequence (Q969F8 whole entry): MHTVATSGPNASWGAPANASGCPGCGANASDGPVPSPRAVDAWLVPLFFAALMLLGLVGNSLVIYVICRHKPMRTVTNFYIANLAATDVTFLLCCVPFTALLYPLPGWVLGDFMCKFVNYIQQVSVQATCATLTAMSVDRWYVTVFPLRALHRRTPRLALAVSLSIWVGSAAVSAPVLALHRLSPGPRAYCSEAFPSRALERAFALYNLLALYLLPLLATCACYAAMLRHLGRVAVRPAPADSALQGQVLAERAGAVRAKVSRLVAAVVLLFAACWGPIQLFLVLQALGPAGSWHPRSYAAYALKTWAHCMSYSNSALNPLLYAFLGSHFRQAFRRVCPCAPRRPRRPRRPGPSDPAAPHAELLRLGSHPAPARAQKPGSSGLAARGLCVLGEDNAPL
Summary of the method: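 CHO cells stably expressing human KISS1R were seeded at 15 000 cells/mL, cultured 24 h, then loaded with fluo-3 for 1 h at 37 °C in HBSS/HEPES (pH 7.4) with probenecid and FBS. Cells were washed in HBSS with 2.5 mM probenecid. Peptides came from 1 mM DMSO stocks diluted in buffer containing probenecid, 0.2% BSA and 0.1% CHAPS. Fluorescence was recorded on FLIPR for 3 min; peak counts over 0–180 s gave agonist activity.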

KiSS-1 receptor [2] = target: T2, KiSS-1 receptor (Rattus norvegicus, UniProt Q924U1); experiment: Agonist activity at rat KISS1R transfected in CHO cells assessed as intracellular calcium flux after 24 hrs by functional FLIPR assay; format: cell-based
T2 sequence (Q924U1 whole entry): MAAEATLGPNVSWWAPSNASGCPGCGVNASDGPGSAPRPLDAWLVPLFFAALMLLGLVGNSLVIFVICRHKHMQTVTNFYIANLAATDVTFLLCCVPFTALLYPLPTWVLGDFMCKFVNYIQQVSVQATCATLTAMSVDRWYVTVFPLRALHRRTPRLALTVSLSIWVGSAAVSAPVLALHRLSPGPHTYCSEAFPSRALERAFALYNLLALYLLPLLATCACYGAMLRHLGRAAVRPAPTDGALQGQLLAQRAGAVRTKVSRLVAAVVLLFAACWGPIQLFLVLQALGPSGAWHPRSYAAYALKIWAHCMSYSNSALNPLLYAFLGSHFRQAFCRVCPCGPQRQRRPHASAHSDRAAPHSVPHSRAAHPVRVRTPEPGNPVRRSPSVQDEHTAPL

Rattus norvegicus [3] = experiment: Testosterone-suppressive activity in Crl:CD(SD) rat assessed as number of animal with plasma testosterone level below the limit of detection at 2 nmol/hr, sc through osmotic pumps measured after 6 days by RIA; format: functional
Summary of the method: (§1)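 Peptide was dissolved in distilled water or 50% DMSO as 0.1–2 mM pump solutions and delivered by ALZET osmotic pumps implanted subcutaneously in the back of 9-week-old male Crl:CD(SD) rats (n = 5) under ether. Controls received distilled-water pumps. After 6 days, rats were decapitated and plasma was recovered with aprotinin/EDTA. Testosterone was measured by RIA, and the number of rats below the detection limit (0.04 ng/mL) was counted.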

KiSS-1 receptor [4] = target: T1, KiSS-1 receptor; experiment: Displacement of radioligand from human KISS1R transfected in CHO cells; format: cell-based
Summary of the method: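 Binding used membrane fractions prepared from CHO cells expressing recombinant human KISS1R.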

KiSS-1 receptor [5] = target: T2, KiSS-1 receptor; experiment: Displacement of radioligand from rat KISS1R transfected in CHO cells; format: cell-based
Rattus norvegicus [6] = experiment: Testosterone-suppressive activity in Crl:CD(SD) rat assessed as number of animal with plasma testosterone level below the limit of detection at 0.5 nmol/hr, sc through osmotic pumps measured after 6 days by RIA; format: functional; summary of the method: as §1
Rattus norvegicus [7] = experiment: Testosterone-suppressive activity in Crl:CD(SD) rat assessed as number of animal with plasma testosterone level below the limit of detection at 0.3 nmol/hr, sc through osmotic pumps measured after 6 days by RIA; format: functional; summary of the method: as §1
Rattus norvegicus [8] = experiment: Testosterone-suppressive activity in Crl:CD(SD) rat assessed as number of animal with plasma testosterone level below the limit of detection at 0.1 nmol/hr, sc through osmotic pumps measured after 6 days by RIA; format: functional; summary of the method: as §1
[9] = Stability of the compound in aqueous solution (JP1) assessed as residual ratio at pH 1.2 up to 1 week by HPLC analysis relative to initial level; format: physicochemical
Summary of the method: (§2)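 Peptides in aqueous solution at pH 1.2 (JP1, containing 10% acetonitrile), 3, 5 or 7 were kept in the dark at 37 °C for up to 2 weeks. Peptide remaining was quantified from HPLC peak area, with detection at 230–280 nm. The residual ratio (stability index) was expressed relative to the time-0 amount, taken as 100%.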

[10] = Stability of the compound in aqueous solution assessed as residual ratio at pH 3 up to 1 week by HPLC analysis relative to initial level; format: physicochemical; summary of the method: as §2
[11] = Stability of the compound in aqueous solution assessed as residual ratio at pH 5 up to 1 week by HPLC analysis relative to initial level; format: physicochemical; summary of the method: as §2
[12] = Stability of the compound in aqueous solution assessed as residual ratio at pH 7 up to 1 week by HPLC analysis relative to initial level; format: physicochemical; summary of the method: as §2
[13] = Stability of the compound in aqueous solution (JP1) assessed as residual ratio at pH 1.2 up to 2 weeks by HPLC analysis relative to initial level; format: physicochemical; summary of the method: as §2
[14] = Stability of the compound in aqueous solution assessed as residual ratio at pH 3 up to 2 weeks by HPLC analysis relative to initial level; format: physicochemical; summary of the method: as §2
[15] = Stability of the compound in aqueous solution assessed as residual ratio at pH 5 up to 2 weeks by HPLC analysis relative to initial level; format: physicochemical; summary of the method: as §2
[16] = Stability of the compound in aqueous solution assessed as residual ratio at pH 7 up to 2 weeks by HPLC analysis relative to initial level; format: physicochemical; summary of the method: as §2
[17] = AUC (0 to 24 hrs) in Sprague-Dawley rat at 1 mg/kg, iv after 24 hrs by LC-MS/MS analysis; format: ADME, organism-based; design: time < 24 hr, dose 1 mg/kg, route intravenous; details: plasma
Summary of the method: (§3)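 Male Crl:CD(SD) rats (3 per group) got a single intravenous dose of 1 mg/kg. Blood was drawn at 5, 10, 15 and 30 min and at 1, 2, 4, 8 and 24 h. Plasma proteins were removed with 0.2% formic acid/methanol and acetonitrile, and the supernatant was treated with 0.4% formic acid. Peptide was quantified by LC-MS. Noncompartmental parameters were derived per rat, reported as mean ± SD (n = 3).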

[18] = Mean residence time in Sprague-Dawley rat at 1 mg/kg, iv after 24 hrs by LC-MS/MS analysis; format: ADME, organism-based; design: dose 1 mg/kg, route intravenous; details: in vivo; summary of the method: as §3
[19] = Volume of distribution at steady state in Sprague-Dawley rat at 1 mg/kg, iv after 24 hrs by LC-MS/MS analysis; format: ADME, organism-based; design: dose 1 mg/kg, route intravenous; details: in vivo, read-out: Vdss; summary of the method: as §3
[20] = Total clearance in Sprague-Dawley rat at 1 mg/kg, iv after 24 hrs by LC-MS/MS analysis; format: ADME, organism-based; design: dose 1 mg/kg, route intravenous; details: in vivo; summary of the method: as §3
[21] = Cmax in Sprague-Dawley rat at 1 mg/kg, sc after 24 hrs by LC-MS/MS analysis; format: ADME, organism-based; design: dose 1 mg/kg, route subcutaneous; details: in vivo
Summary of the method: (§4)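 Single subcutaneous dose of 1 mg/kg in male Crl:CD(SD) rats, n = 3 per group. Blood was sampled from 5 min to 24 h (5, 10, 15, 30 min; 1, 2, 4, 8, 24 h). Plasma was deproteinized with formic acid/methanol and acetonitrile, and peptide levels were measured by LC-MS. Noncompartmental analysis per animal gave Cmax, Tmax, AUC0-24h, MRT and BA; values are mean ± SD (n = 3).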

[22] = Tmax in Sprague-Dawley rat at 1 mg/kg, sc after 24 hrs by LC-MS/MS analysis; format: ADME, organism-based; design: dose 1 mg/kg, route subcutaneous; details: in vivo; summary of the method: as §4
[23] = AUC (0 to 24 hrs) in Sprague-Dawley rat at 1 mg/kg, sc after 24 hrs by LC-MS/MS analysis; format: ADME, organism-based; design: time < 24 hr, dose 1 mg/kg, route subcutaneous; details: plasma; summary of the method: as §4
[24] = Mean residence time in Sprague-Dawley rat at 1 mg/kg, sc after 24 hrs by LC-MS/MS analysis; format: ADME, organism-based; design: dose 1 mg/kg, route subcutaneous; details: in vivo; summary of the method: as §4
[25] = C5min in Sprague-Dawley rat at 1 mg/kg, iv after 5 mins by LC-MS/MS analysis; details: in vivo, read-out: Cmin
Rattus norvegicus [26] = experiment: Testosterone-suppressive activity in Crl:CD(SD) rat assessed as number of animal with plasma testosterone level below the limit of detection at 0.05 mol/hr, sc through osmotic pumps measured after 6 days by RIA; format: functional
Rattus norvegicus [27] = experiment: Testosterone-suppressive activity in Crl:CD(SD) rat assessed as number of animal with plasma testosterone level below the limit of detection at 0.03 mol/hr, sc through osmotic pumps measured after 6 days by RIA; format: functional
Rattus norvegicus [28] = experiment: Testosterone-suppressive activity in Crl:CD(SD) rat assessed as number of animal with plasma testosterone level below the limit of detection […], sc through osmotic pumps measured after 6 days by RIA; format: functional
[29] = Bioavailability in Sprague-Dawley rat at 1 mg/kg, sc after 24 hrs by LC-MS/MS analysis; format: ADME, organism-based; details: in vivo; summary of the method: as §4
Rattus norvegicus [30] = experiment: Testosterone-suppressive activity in Crl:CD(SD) rat assessed as plasma testosterone level below the limit of detection at 10 to 100 pmol/hr, sc continuous administration through osmotic pumps measured up to 1 week by RIA; format: functional, organism-based
Summary of the method: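 Peptide in 50% DMSO was diluted in distilled water to 10, 30 or 100 μM pump solutions, giving 10–100 pmol/h by subcutaneous ALZET osmotic pump in male Crl:CD(SD) rats (n = 5). Vehicle served as control. Plasma testosterone was measured by RIA after 1 or 4 weeks, with values below 0.04 ng/mL set to 0.04. Results are mean ± SD of five rats, tested by one-tailed Shirley–Williams test versus vehicle.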

SMILES | EC50 (KiSS-1 receptor [1]) | EC50 (KiSS-1 receptor [2]) | Ki (KiSS-1 receptor [4]) | Ki (KiSS-1 receptor [5]) | Activity (Rattus norvegicus [8]) | remaining at 168 h [9] | remaining at 168 h [10] | remaining at 168 h [11] | remaining at 168 h [12] | remaining at 336 h [13] | remaining at 336 h [14] | remaining at 336 h [15] | remaining at 336 h [16] | AUC(0-t) at 24 h [17] | MRT [18] | Vd [19] | clearance [20] | Cmax [21] | Tmax [22] | AUC(0-t) at 24 h [23] | other results
CNC(=N)NCCC[C@H](NC(=O)[C@H](CC(C)C)NC(=O)NNC(=O)[C@H](Cc1ccccc1)NC(=O)[C@H](CO)NC(=O)[C@H](CC(N)=O)NC(=O)[C@@H](Cc1ccncc1)NC(=O)[C@H](N)Cc1ccc(O)cc1)C(=O)N[C@@H](Cc1ccccc1)C(N)=O [KISS1-305] (H-[dY][d4Pal]NSF[azaGly]L[Arg(Me)]F-NH2) | 2.6 nM | 10 nM | 0.11 nM | 0.14 nM | 0 rats (n = 5) | 60.3% | 99.4% | 94.8% | 54.9% | 32.8% | 100% | 91.2% | 28% | 239 ng·h/mL | 22.8 min | 1.58 L/kg | 69.9 mL/min/kg | 145 ng/mL | 8.4 min | 96 ng·h/mL | Activity (Rattus norvegicus [3]): 100%; Activity (Rattus norvegicus [6]): 60%; Activity (Rattus norvegicus [7]): 0%; MRT [24]: 36.6 min; concentration at 5 min [25]: 969 ng/mL
CNC(=N)NCCC[C@H](NC(=O)[C@H](CC(C)C)NC(=O)NNC(=O)[C@H](Cc1ccccc1)NC(=O)[C@@H](NC(=O)[C@H](CC(N)=O)NC(=O)[C@@H](Cc1c[nH]c2ccccc12)NC(=O)[C@@H](Cc1ccc(O)cc1)NC(C)=O)[C@@H](C)O)C(=O)N[C@@H](Cc1ccccc1)C(N)=O | 0.94 nM | 3.9 nM | 0.038 nM | 0.087 nM |  | 50.6% | 97.5% | 98.1% | 84.5% | 22.3% | 95% | 96.3% | 67.6% | 497 ng·h/mL | 26.4 min | 0.896 L/kg | 34.5 mL/min/kg | 114 ng/mL | 25.2 min | 144 ng·h/mL | Activity (Rattus norvegicus [26]): 5%; Activity (Rattus norvegicus [27]): 4%; Activity (Rattus norvegicus [28]): 0 animals; MRT [24]: 52.8 min; bioavailability [29]: 28.9%; inhibition (Rattus norvegicus [30]): Active; concentration at 5 min [25]: 1450 ng/mL
CCCC(=O)N[C@H](Cc1ccc(O)cc1)C(=O)N[C@H](Cc1c[nH]c2ccccc12)C(=O)N[C@@H](CC(N)=O)C(=O)N[C@H](C(=O)N[C@@H](Cc1ccccc1)C(=O)NNC(=O)N[C@@H](CC(C)C)C(=O)N[C@@H](CCCNC(=N)NC)C(=O)N[C@@H](Cc1c[nH]c2ccccc12)C(N)=O)[C@@H](C)O | 0.8 nM | 3.7 nM |  | 0.11 nM | 3 rats (n = 5) |  |  |  |  |  |  |  |  |  |  |  |  |  |  |  | Activity (Rattus norvegicus [27]): 0%
